Assay results as given in ChEMBL document CHEMBL1123985, “Oral absorption of cephalosporin antibiotics. 1. Synthesis, biological properties, and oral bioavailability of 7-(arylacetamido)-3-chloro cephalosporins in animals” (J Med Chem, 1988).
In brackets after ≈: the same amount, converted by molar mass. Each block holds one compound with its values, some of them ahead of it.

What was measured:
[1] = Mean plasma levels in rats 1 hr after iv administration of 100 mg/kg of probenecid 5 min prior to test compound; assay type: ADME, organism-based; design: dose 100 mg/kg, route intravenous; settings: rat, read-out: Plasma levels
Outline: (§1)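 Rats, jugular vein cannulated (two per group), test compound iv 20 mg/kg; probenecid 100 mg/kg iv 5 min before in treated groups. Heparinized plasma sampled at 5, 20, 40 min and 1, 2, 3 h, assayed microbiologically (B. subtilis agar well). AUC 0-3 h in μg min/mL; half-life in min.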

[2] = system: Streptococcus pyogenes; assay: Minimum inhibitory concentration against C203 strain of Streptococcus pyogenes
[3] = system: Canis familiaris; assay: Area under plasma concentration vs time curve observed in female mongrel dogs after, iv administration of single 15 mg/kg dose; assay type: ADME, organism-based, Canis lupus familiaris; design: dose 15 mg/kg, route intravenous; settings: dog, in vivo
Outline: (§2)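 Six female mongrel dogs (14-23 kg) fasted overnight, bladder catheterized; single 15 mg/kg solution doses by stomach tube (in water, total 500 mL) or cephalic vein (saline or pH 6.0 NaCl/phosphate/acetate buffer). Plasma sampled at intervals; activity by disk-plate agar diffusion against E. coli MB 3804, standards in dog serum or buffer. AUC μg min/mL, mean ± SEM; BA from iv vs po AUC and urinary recovery.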

[4] = Percent of urinary recovery in rats after, sc administration of single 20 mg/kg dose in solution (N,range); assay type: ADME, organism-based; design: dose 20 mg/kg, route subcutaneous; settings: rat, urine, read-out: Recovery
Outline: (§3)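 Male Wistar rats (200-300 g), jugular-cannulated, upper GI emptied by light cycle; 20 mg/kg in saline (6 mg/mL) sc or orally. Urine collected in wire-bottom cages, assayed by B. subtilis agar well method. Mean ± SD recovery with N and range; bioavailability = oral over mean sc recovery.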

[5] = system: Staphylococcus aureus; assay: Minimum inhibitory concentration against 3055 strain of Staphylococcus aureus
[6] = Area under plasma concentration vs time curve observed in rats for 0-3 h; assay type: ADME; design: time < 3 hr; settings: rat; outline: as §1
[7] = Oral bioavailability in Rhesus monkey; assay type: ADME, organism-based, Macaca mulatta; settings: in vivo
Outline: (§4)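 Rhesus monkeys, adult males, six animals per compound, each given drug orally and iv; fasted overnight. Single 30 mg/kg solution doses, by nasogastric tube (in water) or saphenous vein (in isotonic lactated Ringer). Plasma sampled at intervals, frozen at -70 °C, antibacterial activity by microbiological assay. AUC in μg min/mL; oral bioavailability from oral vs iv AUC.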

[8] = system: Staphylococcus epidermidis; assay: Minimum inhibitory concentration against 222 strain of Staphylococcus epidermidis; assay type: functional
[9] = Area under plasma concentration vs time curve observed in Rhesus monkeys after, iv administration of single 30 mg/kg dose; assay type: ADME, organism-based, Macaca mulatta; design: dose 30 mg/kg, route intravenous; settings: rhesus monkey; outline: as §4
[10] = Half-life of the compound; assay type: ADME; outline: as §1
[11] = Bioavailability in rat; assay type: ADME, organism-based; settings: in vivo; outline: as §3
[12] = system: Klebsiella aerogenes; assay: Minimum inhibitory concentration against EB17 strain of Enterobacter aerogenes; assay type: functional
[13] = system: Salmonella; assay: Minimum inhibitory concentration against X514 strain of Salmonella; assay type: functional
[14] = system: Staphylococcus aureus; assay: Minimum inhibitory concentration against X1.1 strain of Staphylococcus aureus; assay type: functional
[15] = Percent of urinary recovery in rats after, oral administration of single 20 mg/kg dose in solution (N,range); assay type: ADME, organism-based; design: dose 20 mg/kg, route oral; settings: rat, urine, read-out: Recovery; outline: as §3
[16] = system: Canis familiaris; assay: Area under plasma concentration vs time curve observed in female mongrel dogs after, oral administration of single 15 mg/kg dose; assay type: ADME, organism-based, Canis lupus familiaris; design: dose 15 mg/kg, route oral; settings: dog, in vivo; outline: as §2
[17] = Mean plasma levels in rats 2 hr after iv administration of 100 mg/kg of probenecid 5 min prior to test compound; assay type: ADME, organism-based; design: dose 100 mg/kg, route intravenous; settings: rat, read-out: Plasma levels; outline: as §1
[18] = Mean plasma levels in rats 40 min after iv administration of 100 mg/kg of probenecid 5 min prior to test compound; assay type: ADME, organism-based; design: dose 100 mg/kg, route intravenous; settings: rat, read-out: Plasma levels; outline: as §1
[19] = Mean plasma levels in rats 20 min after iv administration of 100 mg/kg of probenecid 5 min prior to test compound; assay type: ADME, organism-based; design: dose 100 mg/kg, route intravenous; settings: rat, read-out: Plasma levels; outline: as §1
[20] = Minimum inhibitory concentration against res 76 strain of Haemophilus influenzae; assay type: functional
[21] = system: Streptococcus pneumoniae; assay: Minimum inhibitory concentration against park strain of Streptococcus pneumoniae
[22] = Oral bioavailability in mouse; assay type: ADME, organism-based; settings: in vivo
Outline: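 Male Cox mice given water and liquid diet overnight; 20 mg/kg in saline (2 mg/mL) sc or orally; urine from collection cages plus bladder contents over 2 h; activity by agar well assay with Bacillus subtilis ATCC 6633. Bioavailability from percent dose excreted in urine after oral vs parenteral dosing.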

[23] = Mean plasma levels in rats at a time 5 min after iv administration of 100 mg/kg of probenecid 5 min prior to test compound; assay type: ADME, organism-based; design: dose 100 mg/kg, route intravenous; settings: rat, read-out: Plasma levels; outline: as §1
[24] = system: Staphylococcus epidermidis; assay: Minimum inhibitory concentration against Epil strain of Staphylococcus epidermidis; assay type: functional
[25] = Mean plasma levels in rats 3h after intravenous administration of 20 mg/kg of compound; assay type: ADME, organism-based; design: dose 20 mg/kg, route intravenous; settings: rat, read-out: Plasma levels; outline: as §1
[26] = system: Streptococcus pyogenes; assay: Minimum inhibitory concentration against Streptococcus pyogenes C203; assay type: functional
[27] = Minimum inhibitory concentration against sens CL strain of Haemophilus influenzae; assay type: functional
[28] = system: Streptococcus pneumoniae; assay: Minimum inhibitory concentration against Park strain of Streptococcus pneumoniae
[29] = Area under plasma concentration vs time curve observed in Rhesus monkeys after oral administration of single 30 mg/kg dose; assay type: ADME, organism-based, Macaca mulatta; design: dose 30 mg/kg, route oral; settings: rhesus monkey; outline: as §4
[30] = Minimum inhibitory concentration against N9 strain of Shigella sonnei; assay type: functional
[31] = Dose in urine (24-h urine excretion) in female mongrel dogs after oral administration of single 15 mg/kg dose; assay type: ADME, organism-based, Canis lupus familiaris; design: dose 15 mg/kg, route oral; settings: dog
Outline: (§5)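 Female mongrel dogs (n=6), bladder catheter; urine collected at intervals after single 15 mg/kg iv or oral solution dose, frozen; antibiotic activity by disk-plate agar diffusion against E. coli MB 3804 with standards in pH 6.0 buffer; percent of dose recovered in urine.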

[32] = Dose in urine (24-h urine excretion) in female mongrel dogs after iv administration of single 15 mg/kg dose; assay type: ADME, organism-based, Canis lupus familiaris; design: dose 15 mg/kg, route intravenous; settings: dog; outline: as §5
[33] = system: Streptococcus pyogenes; assay: Minimum inhibitory concentration against C203 strain of Streptococcus pyogenes; remark: listed apart in the source
[34] = system: Staphylococcus aureus; assay: Minimum inhibitory concentration against S13E strain of Staphylococcus aureus; assay type: functional
[35] = system: Escherichia coli; assay: Minimum inhibitory concentration against EC14 strain Escherichia coli; assay type: functional
[36] = system: Mus musculus; assay: Efficacy against mouse infected ip with 3055 strain of Staphylococcus aureus, administered sc to 19-21-g random sex ICR mice at 1 hr and 5 hr; assay type: functional
Outline: (§6)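 ICR mice, random sex, 19-21 g, challenged ip with 50-500 LC50 from a frozen organism pool; compound given sc or po at 1 and 5 h after challenge, five 2-fold dose levels, eight mice per level; ED50 derived.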

[37] = system: Mus musculus; assay: Efficacy against mouse infected ip with 3055 strain of Staphylococcus aureus, administered po to 19-21-g random sex ICR mice at 1 hr and 5 hr; assay type: functional; outline: as §6
[38] = system: Streptococcus pneumoniae; assay: Minimum inhibitory concentration against Park strain of Streptococcus pneumoniae; assay type: functional
[39] = system: Mus musculus; assay: Efficacy against mouse infected ip with C203 strain of Streptococcus pyogenes, administered po to 19-21-g random sex ICR mice at 1 hr and 5 hr; assay type: functional; outline: as §6
[40] = system: Staphylococcus aureus; assay: Minimum inhibitory concentration against V41 strain of Staphylococcus aureus; assay type: functional
[41] = system: Klebsiella pneumoniae; assay: Minimum inhibitory concentration against X68 strain of Klebsiella pneumoniae; assay type: functional
[42] = system: Mus musculus; assay: Efficacy against mouse infected ip with park strain of Streptococcus pneumoniae administered po to 19-21-g random sex ICR mice at 1 hr and 5 hr; assay type: functional; outline: as §6
[43] = system: Mus musculus; assay: Efficacy against mouse infected ip with park strain of Streptococcus pneumoniae administered sc to 19-21-g random sex ICR mice at 1 hr and 5 hr; assay type: functional; outline: as §6
[44] = system: Mus musculus; assay: Efficacy against mouse infected ip with C203 strain of Streptococcus pyogenes, administered sc to 19-21-g random sex ICR mice at 1 hr and 5 hr; assay type: functional; outline: as §6

- concentration at 1 h [1]: 9800 ng/mL
- MIC [2]: 0.25 µg/mL (≈ 0.667 µM)
- AUC [3]: 1990 µg·min/mL
- dose excreted [4]: 84.3%
- MIC [5]: 1 µg/mL (≈ 2.67 µM)
- AUC at 3 h [6]: 35400 ng·h/mL
- bioavailability [7]: 4.2%
- MIC [8]: 2 µg/mL (≈ 5.34 µM)
- AUC [9]: 50300 ng·h/mL
- half-life [10]: 23.5 min
- bioavailability [11]: 19.2%
- MIC [12]: 8 µg/mL (≈ 21.3 µM)
- MIC [13]: 0.25 µg/mL (≈ 0.667 µM)
- MIC [14]: 2 µg/mL (≈ 5.34 µM)
- dose excreted [15]: 16.2%
- AUC [16]: 560 µg·min/mL
- concentration at 2 h [17]: 1800 ng/mL
- concentration at 40 min [18]: 15600 ng/mL
- concentration at 20 min [19]: 32000 ng/mL
- MIC [20]: 1 µg/mL (≈ 2.67 µM)
- MIC [21]: 0.5 µg/mL (≈ 1.33 µM)
- bioavailability [22]: 64%
- concentration at 5 min [23]: 57.5 µg/mL
- MIC [24]: 8 µg/mL (≈ 21.3 µM)
- concentration at 3 h [25]: < 1300 ng/mL
- MIC [26]: 0.125 µg/mL (≈ 0.333 µM)
- MIC [27]: 1 µg/mL (≈ 2.67 µM)
- MIC [28]: 0.25 µg/mL (≈ 0.667 µM)
- AUC [29]: 2170 ng·h/mL
- MIC [30]: 4 µg/mL (≈ 10.7 µM)
- dose excreted [31]: 10%
- dose excreted [32]: 36%
Compound: Nc1nc(CC(=O)N[C@@H]2C(=O)N3C(C(=O)O)=C(Cl)CS[C@H]23)cs1

Compound: N[C@@H](C(=O)N[C@@H]1C(=O)N2C(C(=O)O)=C(Cl)CS[C@H]12)c1ccccc1 [CEFACLOR ANHYDROUS]
- MIC [33]: 0.25 µg/mL (≈ 0.68 µM)
- MIC [5]: 1 µg/mL (≈ 2.72 µM)
- MIC [34]: 64 µg/mL (≈ 174 µM)
- MIC [35]: 1 µg/mL (≈ 2.72 µM)
- ED50 [36]: 1.32 mg/kg
- MIC [8]: 4 µg/mL (≈ 10.9 µM)
- MIC [12]: 16 µg/mL (≈ 43.5 µM)
- MIC [13]: 0.5 µg/mL (≈ 1.36 µM)
- MIC [14]: 1 µg/mL (≈ 2.72 µM)
- ED50 [37]: 1.36 mg/kg
- MIC [38]: 0.5 µg/mL (≈ 1.36 µM)
- ED50 [39]: 1.25 mg/kg
- MIC [40]: 16 µg/mL (≈ 43.5 µM)
- MIC [20]: 2 µg/mL (≈ 5.44 µM)
- MIC [41]: 1 µg/mL (≈ 2.72 µM)
- MIC [21]: 2 µg/mL (≈ 5.44 µM)
- bioavailability [22]: 76%
- ED50 [42]: 10.7 mg/kg
- MIC [24]: 8 µg/mL (≈ 21.8 µM)
- ED50 [43]: 11.5 mg/kg
- MIC [26]: 0.25 µg/mL (≈ 0.68 µM)
- MIC [27]: 1 µg/mL (≈ 2.72 µM)
- MIC [30]: 4 µg/mL (≈ 10.9 µM)
- ED50 [44]: 1.25 mg/kg
